Screening results from PubChem BioAssay.
Hits are enriched below; roughly 2.5% of the tested compounds scored in any of these assays.
FGF22 binding = shifts melting point of recombinant human FGF22. activity (Tm shift, normalised), % at 9.99 µM. Q9HCT0. AID 651658. recombinant FGF22 thermal shift, SYPRO orange fluorescence; percent of sucrose octasulfate shift, DMSO zero. 1.5% of 340,000 active;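 active means mean Tm shift, scaled 0 neutral to 100 positive control, at about 1.3% or above, every replicate too, limit read from the data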
Target sequence (Q9HCT0 whole entry, looked up): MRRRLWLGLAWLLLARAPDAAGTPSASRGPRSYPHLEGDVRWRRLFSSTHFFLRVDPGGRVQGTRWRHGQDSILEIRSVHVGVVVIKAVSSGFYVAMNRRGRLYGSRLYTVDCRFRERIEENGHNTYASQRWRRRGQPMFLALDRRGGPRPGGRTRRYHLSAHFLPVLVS
E-selectin induc = E-selectin induction on HUVECs. activation, % at 7.58 µM. HUVEC E-selectin immunofluorescence imaging; normalized: neutral wells 0, TNF-alpha wells 100. 0.37% of 260,000 active. P16581;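 active means mean E-selectin-positive cell signal at least 10% of the positive control, reached in at least 60% of replicates, without over 20% cell loss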
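Assay system: HUVEC primary endothelial cells. Input: 3,000 HUVEC seeded per well. Doses: one compound dose added by pin transfer. Read-out basis: % PE-positive cells. Benchmarks: TNF-alpha high, DMSO low. Detection: immunofluorescence imaging. Buffer or medium: EGM-2, gelatin.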
S100A4 inh HTS = inhibitors of human S100A4 binding to myosin IIA peptide; 0.14% of 360,000 active; AID 652163; S100A4/TAMRA-MyoIIA peptide fluorescence polarization; inhibition, % at 10.7 µM;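 active means mean inhibition of at least 70% across replicates, with every replicate also reaching that level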
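Test system: S100A4 monomer protein. Medium: HEPES buffer with Ca2+, pH 7.2. Reagent: fluorescent myosin IIA peptide, 5 nM. Compound dosing: single-point compound testing. Timing: 5 min between mix addition and reading. Benchmarks: DMSO neutral and TFP positive wells.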
SIRT5 inh = sirtuin-5 (human) deacylase inhibition | Q9NXA8 | Purified SirT5, succinyl-peptide AMC, trypsin-coupled fluorescence | inhibition, % at 15 µM | 1.1% of 330,000 active; in the data active means inhibition above about 15%
Target sequence (Q9NXA8 whole entry, looked up): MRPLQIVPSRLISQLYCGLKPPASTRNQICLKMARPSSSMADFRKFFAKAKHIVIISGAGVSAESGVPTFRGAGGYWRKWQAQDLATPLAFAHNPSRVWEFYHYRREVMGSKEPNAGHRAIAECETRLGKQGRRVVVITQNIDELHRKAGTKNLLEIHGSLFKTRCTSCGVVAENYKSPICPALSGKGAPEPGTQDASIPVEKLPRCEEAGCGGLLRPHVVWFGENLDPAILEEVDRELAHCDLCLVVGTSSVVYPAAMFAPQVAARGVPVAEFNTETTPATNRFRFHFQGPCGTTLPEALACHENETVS
miR-122 sensor = blocks miR-122 activity in Huh7 sensor cells; activation (reporter increase), % at 12.5 µM; Huh7 miR-122 Renilla luciferase sensor, 48 h; neutral wells = 0, positive control = 100; 0.3% of 340,000 active;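 active means mean replicate activation score at least 90 and every replicate individually at or above 90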;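 further: higher luciferase means less miR-122 activity so hits act as miR-122 inhibitors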
Active calls of the source: *; . = no result given; ! = a repeat was not active; [ ] = dose if it differs, or a comment.

SMILES	FGF22 binding	E-selectin induc	S100A4 inh HTS	SIRT5 inh	miR-122 sensor
Clc1cccc(-c2ccc3ncnc(NCc4cccnc4)c3c2)c1	0	0	-4	0	2
O=C(CCc1nnc(Cc2cccc(C(F)(F)F)c2)o1)NCC(F)(F)F	0	.	-1	18*	.
Clc1ccc(-c2c[nH]c3ccccc23)nn1	43*	4	-6	0	3
COc1ccc(C(=O)NC(C(=O)NCC(=O)Nc2c(C)cccc2C)C(C)C)cc1 (stereo not given)	44*	.	-2	0	0
O=C(c1cccc(F)c1)N1C[C@@H]2[C@H](c3ccccc31)[C@H](CO)N2C(=O)C1CCCC1	0	0	-2	3	-10[16.7 µM]
Cc1ccccc1S(=O)(=O)N(C)C[C@@H]1OCc2ccccc2-c2c(n(C)c3ccccc23)C(=O)N([C@@H](C)CO)C[C@@H]1C	0	-1	-7	6	.
C[C@@H]1CN([C@@H](C)CO)C(=O)c2cc(NC(=O)C3CC3)ccc2O[C@H]1CN(C)Cc1ccc(Cl)c(Cl)c1	0	0	9	8	-9[16.7 µM]
CCOC(=O)/C=C(\C)N1N=C(c2ccccc2)CC1c1ccccc1 (stereo not given)	43*	7	-6	-6	.
O=C(COc1ccc2c(c1)C(=O)CC1(CCCCC1)O2)NCc1ccccc1	.	0	.	.	220*
Cc1cc(N/N=C/c2ccc(O)cc2)c2cccc(C)c2n1	0	.	-2	21*	.
CNC(=O)C[C@H]1CC[C@@H]2[C@H](COc3ccc(NC(=O)c4cc(C)on4)cc3C(=O)N2C)O1	0	0	.	.	50[16.7 µM]
O=C(C[C@@H]1C[C@H]2c3cc(NS(=O)(=O)c4ccccc4)ccc3O[C@H]2[C@H](CO)O1)N1CCOCC1	0	1	-1	0	6[16.7 µM]
COCc1[nH]nc2c1C(c1ccc(F)cc1)N(c1ccccc1)C2=O (stereo not given)	42	1	-6	.	.
COc1ccccc1NC(=S)NC1CCCCC1	.	.	.	.	9
CSC1=NC(=O)/C(=C/c2ccc(SC)cc2)S1	43*	0	26	0	.
Cc1cc(C(=O)COc2ccc(C#N)cc2)c(C)n1CC1CCCO1 (stereo not given)	43*	1	3	.	3
CNc1nc(NCc2ccc(C)cc2C)c2sccc2n1	0	0	-3	-2	-4
N/C(=N\NC(=O)c1cccc(F)c1)c1cc2ccccc2oc1=O	0	0	12	-6	-5
C[C@@H]1CN([C@H](C)CO)S(=O)(=O)c2ccc(/C=C/c3ccccc3)cc2O[C@H]1CN(C)Cc1ccccc1	0	0	54	23*	26[16.7 µM]
CCCc1cc(C(=O)OC)c(NC(=O)CCCC(=O)O)s1	44*	5	-2	-2	-3
COc1ccc(/C=N/Nc2nonc2N)cc1	.	.	.	.	-1
CCC(=O)Nc1ccc2c(c1)C(=O)N(C)C[C@@H](OC)[C@H](C)CN(C(=O)c1ccccn1)[C@@H](C)CO2	0	0	0	0	.
COc1ccc2nc(SCC(=O)NCc3ccccc3)[nH]c2c1	0	0	-6	-1	-4
COc1ccccc1NC(=O)N[C@H]1CC[C@H](CC(=O)N[C@@H](C)c2ccccc2)O[C@@H]1CO	0	-1	63	-8	.
COc1cccc(NC(=O)COC(=O)C2CCN(S(=O)(=O)c3cccs3)CC2)c1	43*	-1	-32	1	0
SMILES	FGF22 binding	E-selectin induc	S100A4 inh HTS	SIRT5 inh	miR-122 sensor
COc1ccc(-c2noc(Cn3cc(S(=O)(=O)N4CCCC4)ccc3=O)n2)cc1	0	0	-11	22*	-4
CCC(=O)N1[C@@H](CO)[C@@H](c2ccccc2)[C@@H]1CN(CC)C(=O)NC1CCCC1	0	0	-2	3	-6[16.7 µM]
Cc1cccc(NS(=O)(=O)c2csc(C(N)=O)c2)c1C	0	50*	-14	-3	.
CO[C@H]1CN(C)C(=O)c2ccc(NS(=O)(=O)c3ccccc3)cc2OC[C@H](C)N(Cc2cccnc2)C[C@@H]1C	0	0	79*	2	.
Cc1ccc(O)c(NC(=O)c2noc3c2CCc2ccccc2-3)c1	43*	.	6	0	-4
C[C@H](CO)N1C[C@H](C)[C@@H](CN(C)C(=O)Nc2ccc3c(c2)OCO3)Oc2c(NC(=O)C3CC3)cccc2C1=O	0	0	-5	22*!	5[16.7 µM]
CO[C@H]1CN(C)C(=O)c2cc(NS(=O)(=O)Cc3ccccc3)ccc2OC[C@H](C)NC[C@H]1C	0	0	8	3	.
COCC#Cc1cnc2c(c1)C(=O)N([C@@H](C)CO)C[C@@H](C)[C@H](CN(C)S(=O)(=O)c1ccccc1)O2	0	-1	-10	-2	1[16.7 µM]
COCCNC(=O)/C(C#N)=C/c1cc(C)n(C2CCCCC2)c1C	0	.	4	16*	.
Cc1ccc(S(=O)(=O)N(C)C[C@@H]2OCCCC[C@H](C)Oc3ccc(NC(=O)NC4CCCCC4)cc3C(=O)N([C@H](C)CO)C[C@H]2C)cc1	0	0	1	16*	-5[16.7 µM]
COC(=O)/C=C1\N/C(=N\c2nc(C)cc(C)n2)N(c2ccc(C)cc2)C1=O	0	466*	-6	0	-6
Oc1ccc(-c2n[nH]c(C(F)(F)F)c2-c2ccccc2)c(O)c1	0	2	-7	44*	5
O=C(Nc1ccc(-c2nc3ccccc3[nH]2)cc1)C1CCCO1 (stereo not given)	8.6*	.	13	-4	-7
